Test results reported in ChEMBL document CHEMBL4732112, “Synthesis and in vitro evaluation of novel spiroketopyrazoles as acetyl-CoA carboxylase inhibitors and potential antitumor agents” (Eur J Med Chem, 2021).

Legend:
[1] = target: T1, Acetyl-CoA carboxylase 1 (Homo sapiens, UniProt Q13085); test: Inhibition of recombinant human C-terminal His-tagged ACC1 (1 to 2383 residues) expressed in baculovirus infected Sf9 insect cells preincubated for 15 mins followed by substrate addition and measured after 60 mins by ADP-glo luminescence assay
Outline: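 Recombinant ACC1 in assay buffer preincubated with inhibitor in DMSO for 15 min at room temperature. Reaction started with substrate mixture and run 60 min at room temperature. Stopped with ADP-Glo reagent for 40 min, then detection reagent for 40 min to convert ADP to ATP, read by luminescence. Mean of two independent experiments.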

[2] = system: HepG2; test: Antiproliferative activity against human HepG2 cells assessed as cell growth inhibition after 72 hrs by MTT assay; format: functional, cell-based; conditions: HepG2, 72 h
Outline: (§1)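 HepG2, A549 or MDA-MB-231 cells grown in DMEM with 10% FBS and penicillin/streptomycin at 37 °C, 5% CO2. Seeded at 3×10^3 per well, left 24 h, then exposed to a range of concentrations for 72 h. MTT added for 4 h, formazan dissolved in DMSO, absorbance read at 550 nm. Mean ± SD, n=3.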

[3] = target: T1, Acetyl-CoA carboxylase 1; test: Inhibition of recombinant human C-terminal His-tagged ACC1 (1 to 2383 residues) expressed in baculovirus infected Sf9 insect cells at 0.1 uM preincubated for 15 mins followed by substrate addition and measured after 60 mins by ADP-glo luminescence assay relative to control
[4] = Cytotoxicity against HUVEC assessed as cell viability at 100 uM after 72 hrs by MTT assay relative to control; format: cell-based; conditions: human, HUVEC cells, read-out: Activity
Outline: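 HUVEC kept in RPMI 1640 with 10% FBS at 37 °C, 5% CO2. Seeded at 3×10^3 per well and treated at 100 µM for 72 h after 24 h attachment. Viability by MTT with absorbance at 550 nm, as percent of control. Mean ± SD, n=3.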

[5] = system: A549; test: Antiproliferative activity against human A549 cells assessed as cell growth inhibition after 72 hrs by MTT assay; format: functional, cell-based; conditions: A549, 72 h; outline: as §1
[6] = system: MDA-MB-231; test: Antiproliferative activity against human MDA-MB-231 cells assessed as cell growth inhibition after 72 hrs by MTT assay; format: functional, cell-based; conditions: MDA-MB-231, 72 h; outline: as §1
[7] = target: T1, Acetyl-CoA carboxylase 1; test: Inhibition of recombinant human C-terminal His-tagged ACC1 (1 to 2383 residues) expressed in baculovirus infected Sf9 insect cells at 5 uM preincubated for 15 mins followed by substrate addition and measured after 60 mins by ADP-glo luminescence assay relative to control

| Compound | IC50 [1] [µM] | IC50 [2] [µM] | inhibition [3] [%] | viability at 72 h, 100 µM [4] [%] | IC50 [5] [µM] | IC50 [6] [µM] | inhibition [7] [%] |
| --- | --- | --- | --- | --- | --- | --- | --- |
| Cc1cc(C(=O)N2CCC3(CC2)CC(=O)c2nn(C(C)(C)C)cc2O3)c2ccccc2n1 | > 0.02 | 9.48 | 55 | 101 | > 10 | 4.86 | 93.6 |
| COc1ccc(-c2cc(C(=O)N3CCC4(CC3)CC(=O)c3nn(C(C)(C)C)cc3O4)c3ccccc3n2)cc1 | 0.00318 | 2.78 | 94.8 | 102 | 3.74 | > 10 | 101 |
| CC(C)(C)n1cc2c(n1)C(=O)CC1(CCN(C(=O)c3cc(-c4ccc(Cl)cc4)nc4ccccc34)CC1)O2 | 0.00609 | 0.63 | 93.2 | 87.3 | 2.33 | > 10 | 104 |
| CC(C)(C)n1cc2c(n1)C(=O)CC1(CCN(C(=O)c3ccc4[nH]ncc4c3)CC1)O2 | – | 1.88 | 82.5 | 101 | 3.52 | 5.93 | 101 |
| COc1ccc(-c2cc(C(=O)N3CCC4(CC3)CC(=O)c3nn(C(C)(C)C)cc3O4)c3ccccc3n2)cc1OC | 0.00357 | 1.56 | 95.6 | 93.7 | 2.03 | 7.13 | 102 |
| CC(C)(C)n1cc2c(n1)C(=O)CC1(CCN(C(=O)c3cc(Cl)nc4ccccc34)CC1)O2 | > 0.02 | 4.72 | 59.1 | 99.3 | 7.17 | 9.22 | 96.7 |
| CC(C)(C)n1cc2c(n1)C(=O)CC1(CCN(C(=O)c3cc(-c4ccc(Br)cc4)nc4ccccc34)CC1)O2 | 0.00567 | 0.82 | 93.2 | 84.1 | 9.3 | > 10 | 102 |
| CC(C)(C)n1cc2c(n1)C(=O)CC1(CCN(C(=O)c3cc(N4CCNCC4)nc4ccccc34)CC1)O2 | > 0.02 | 8.57 | 59.6 | 102 | > 10 | 4.2 | 97.6 |
| CCOc1cc(C(=O)N2CCC3(CC2)CC(=O)c2nn(C(C)(C)C)cc2O3)c2ccccc2n1 | > 0.1 | > 10 | 38.4 | 96.1 | > 10 | > 10 | 93.9 |
| CC(C)(C)n1cc2c(n1)C(=O)CC1(CCN(C(=O)c3cc(-c4ccccn4)nc4ccccc34)CC1)O2 | 0.0138 | 1.5 | 84 | 104 | 7.72 | 8.1 | 103 |
| CC(C)(C)n1cc2c(n1)C(=O)CC1(CCN(C(=O)c3cc(-c4ccc(N)cc4)nc4ccccc34)CC1)O2 | 0.00129 | 0.63 | 94.1 | 84.8 | 0.97 | 4.96 | 101 |
| CC(C)(C)n1cc2c(n1)C(=O)CC1(CCN(C(=O)c3cc(-c4ccccc4)nc4ccccc34)CC1)O2 | 0.006 | 2.11 | 90.5 | 97.3 | 1.94 | > 10 | 101 |
| COc1cccc2c1C(=O)c1c(O)c3c(c(O)c1C2=O)C[C@@](O)(C(=O)CO)C[C@@H]3O[C@H]1C[C@H](N)[C@H](O)[C@H](C)O1 [DOXORUBICIN] | – | 0.69 | – | 14.4 | 0.59 | – | – |
| CC(C)(C)n1cc2c(n1)C(=O)CC1(CCN(C(=O)c3cc(N4CCOCC4)nc4ccccc34)CC1)O2 | > 0.02 | 4.57 | 56.9 | 34.4 | > 10 | 3.18 | 97.7 |
| CC(C)(C)n1cc2c(n1)C(=O)CC1(CCN(C(=O)c3cc(-c4ccc(F)cc4)nc4ccccc34)CC1)O2 | 0.0094 | 2.93 | 87.3 | 98.7 | 5.77 | > 10 | 100 |
| COc1ccccc1[C@H](Cn1c(=O)n(C(C)(C)C(=O)O)c(=O)c2c(C)c(-c3ncco3)sc21)OC1CCOCC1 [FIRSOCOSTAT] | 0.00434 | – | – | – | – | – | – |
| CC(C)(C)n1cc2c(n1)C(=O)CC1(CCN(C(=O)c3cc(-c4ccccc4Cl)nc4ccccc34)CC1)O2 | > 0.1 | > 10 | 43.6 | 103 | 2.18 | > 10 | 94.4 |
| Cc1ccc(-c2cc(C(=O)N3CCC4(CC3)CC(=O)c3nn(C(C)(C)C)cc3O4)c3ccccc3n2)cc1 | 0.00222 | 1.44 | 93.8 | 49.6 | 5.3 | > 10 | 101 |
| CN1CCN(c2cc(C(=O)N3CCC4(CC3)CC(=O)c3nn(C(C)(C)C)cc3O4)c3ccccc3n2)CC1 | > 0.02 | 9.55 | 52.8 | 93.5 | > 10 | 8.13 | 97.4 |
| Cc1ccccc1-c1cc(C(=O)N2CCC3(CC2)CC(=O)c2nn(C(C)(C)C)cc2O3)c2ccccc2n1 | > 0.1 | > 10 | 41.8 | 38.6 | 1.88 | > 10 | 95.5 |
| CC(C)Oc1cc(C(=O)N2CCC3(CC2)CC(=O)c2nn(C(C)(C)C)cc2O3)c2ccccc2n1 | > 0.02 | 3.15 | 68 | 102 | > 10 | > 10 | 99.4 |
| COc1cc(C(=O)N2CCC3(CC2)CC(=O)c2nn(C(C)(C)C)cc2O3)c2ccccc2n1 | > 0.1 | > 10 | 36.7 | 98.6 | > 10 | > 10 | 93.8 |
| CN(C)c1ccc(-c2cc(C(=O)N3CCC4(CC3)CC(=O)c3nn(C(C)(C)C)cc3O4)c3ccccc3n2)cc1 | 0.00272 | 1.73 | 96.4 | 91.3 | 1.15 | > 10 | 99.6 |
